UHRF1 MBD2 ctr – UHRF1 methylated DNA binding inhibitors, primary screen, counter-screen for MBD2 inhibitor project, biochemical, TR-FRET, human UHRF1, single concentration; UHRF1 binding to methylated oligo; AID 687016, 2013; hit rate 0.75% among 370,000; E3 ubiquitin-protein ligase UHRF1 (Homo sapiens), Q96T88; inhibition, % at 4.4 µM; in the data active = inhibition above about 21%;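 also: UHRF1 SRA domain binding a hemimethylated CpG hairpin DNA probe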
ABHD5-PLIN5 inh – ABHD5-PLIN5 interaction inhibitors, primary screen, cell lysate, split luciferase complementation, luminescence | Split G. princeps luciferase complementation, 4 h | hit rate 0.78% among 360,000 | Perilipin-5 (Homo sapiens) + 1-acylglycerol-3-phosphate O-acyltransferase ABHD5 (Homo … | inhibition, % at 4 µM | AID 602281, 2012;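 active = inhibition above the mean inhibition across every tested compound plus 3 SD, cut at about 22% in these data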
LEDGF integ inh – blockers of LEDGF/p75-dependent integrase strand transfer – biochemical, TR-FRET, high throughput, primary screen. HIV-1 integrase (with human LEDGF/p75). TR-FRET IN-LEDGF/p75 DNA integration, Eu/Cy5. inhibition, % at 3.7 µM. hit rate 0.64% among 370,000. AID 743269, 2014;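 active = inhibition above the screen-wide mean plus 3 SD, cut at about 13% in these data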;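 also: signal is the Cy5 over europium emission ratio at 671 and 618 nm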
PRMT1 inh – PRMT1 methyltransferase inhibitors, primary screen, biochemical, fluorescence polarization; inhibition, % at 2.79 µM; recombinant PRMT1, activity-based probe fluorescence polarization; AID 652257, 2013; Protein arginine N-methyltransferase 1 (Homo sapiens), Q99873; hit rate 1.3% among 370,000;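 active = inhibition above about 21% made by adding two undisclosed values, limit read from the data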
MBD2 DNA inh – inhibitors of MBD2 binding to methylated DNA, primary screen, biochemical, TR-FRET, DNA-binding domain, human; hit rate 0.31% among 370,000; inhibition, % at 4.4 µM; MBD2 binding to methylated oligonucleotide; Methyl-CpG-binding domain protein 2 (Homo sapiens), Q9UBB5; in the data active = inhibition above about 13%
Target sequence (Q9UBB5 whole entry, looked up, the tested form may be a part): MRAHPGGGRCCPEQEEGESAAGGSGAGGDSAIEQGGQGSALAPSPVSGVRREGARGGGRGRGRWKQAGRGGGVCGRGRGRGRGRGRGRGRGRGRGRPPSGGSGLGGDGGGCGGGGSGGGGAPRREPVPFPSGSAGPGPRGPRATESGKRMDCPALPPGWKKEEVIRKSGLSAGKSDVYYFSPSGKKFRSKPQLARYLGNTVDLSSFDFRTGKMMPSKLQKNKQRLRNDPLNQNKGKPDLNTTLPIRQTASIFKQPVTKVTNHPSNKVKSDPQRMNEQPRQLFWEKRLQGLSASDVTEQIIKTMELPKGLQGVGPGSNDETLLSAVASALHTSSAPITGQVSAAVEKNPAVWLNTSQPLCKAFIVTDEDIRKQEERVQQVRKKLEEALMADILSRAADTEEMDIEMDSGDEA
RBBP9 inh – human RBBP9 inhibitors, primary screen, biochemical, fluorescence polarization, FP-Rh probe, HTS; Serine hydrolase RBBP9 (Homo sapiens), O75884; recombinant RBBP9; inhibition, % at 7.94 µM; hit rate 0.2% among 220,000; AID 1515, 2009;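 active = inhibition above the campaign mean of all tested compounds plus 3 SD, cut at about 14% in these data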
Target sequence (O75884 whole entry, looked up): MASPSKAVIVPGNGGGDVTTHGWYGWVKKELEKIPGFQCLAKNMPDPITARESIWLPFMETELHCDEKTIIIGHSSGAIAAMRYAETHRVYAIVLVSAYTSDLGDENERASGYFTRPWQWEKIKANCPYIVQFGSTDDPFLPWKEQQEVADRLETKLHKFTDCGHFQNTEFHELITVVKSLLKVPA
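Material: RBBP9 protein. Amount: RBBP9 at 2.5 µM in dispensed solution, before mixing. Schedule: 30 min then 45 min, 25 °C. Medium: Tris buffer pH 8.0, NaCl, Pluronic. Measured by: fluorescence polarization. Measure: percent inhibition from mP, scaled between DMSO and no-protein wells. Replication: one well per compound.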
RBBP9 inh conf – human RBBP9 inhibitors, retest, confirmation, biochemical, fluorescence polarization, FP-Rh probe, triplicate; inhibition, % at 7.94 µM; hit rate 36% among 410; shares compounds with RBBP9 inh; recombinant RBBP9;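 active = inhibition above the hit cutoff derived for the primary screen, cut at about 15% in these data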
Numbers stand for hits; - = inactive; . = not tested or not shown. Only some compounds are listed: those with a hit (about 3.1% of all), similar ones and a draw of the others.

SMILES | UHRF1 MBD2 ctr | ABHD5-PLIN5 inh | LEDGF integ inh | PRMT1 inh | MBD2 DNA inh | RBBP9 inh | RBBP9 inh conf
CCNC(=O)C1CCCN(C(=O)c2cccs2)CC1 (configuration not stated) | - | - | - | - | - | . | .
CCOc1cccc(CN2CCN(Cc3ccc(C)o3)C(CCO)C2)c1O (configuration not stated) | - | - | - | - | - | 15 | -
COc1ccc2c(c1)c1ccc3c(c1n2C)C(=O)C=CC3=O | - | - | - | - | - | 63 | 71
O=C(NCC1CCCO1)c1ccc(Cl)c(S(=O)(=O)N2CCOCC2)c1 (configuration not stated) | - | - | - | - | - | . | .
COC(=O)C1CSc2[nH]c(=O)sc2C1c1ccc(O)c(OC)c1 (configuration not stated) | - | - | - | - | - | 14 | -
C[C@H]1[C@H](NC(=O)c2cccc(Cl)c2)CC[C@@]23CCCN2C(=O)CCC[C@@H]13 | - | . | - | - | - | . | .
COc1ccc(/C=C/C(=O)Nc2ccccc2)cc1S(=O)(=O)N1CCOCC1 | - | - | - | - | - | 37 | -
CCOC(=O)C1CCCN(C(=S)Nc2ccc(F)cc2)C1 (configuration not stated) | - | - | - | - | - | 23 | -
COc1cc(/C=C2\C(=O)N(C)C(=S)N2C)ccc1O | - | - | - | - | - | - | .
Cc1ccc(C)n1-c1ccc(N2CCOCC2)c([N+](=O)[O-])c1 | - | - | - | - | - | 16 | -
COC(=O)c1ccc(C(=O)OC)nc1 | - | - | - | - | - | - | .
Cc1nn(-c2ccccc2)c(Cl)c1/C=N/NC(=O)CNC(=O)c1ccccc1Cl | - | - | - | - | - | 39 | -
CCc1ccccc1NC(=O)CSc1nnc(Cn2nnc3ccccc32)n1C | - | - | - | - | - | 15 | -
Cn1cccc1C(=O)N1CCN(S(=O)(=O)c2ccc(Cl)s2)CC1 | - | . | - | - | - | . | .
COC(=O)C1CN(C2CCCC2)CCS(=O)(=O)N1Cc1cn(Cc2ccccc2)nn1 (configuration not stated) | - | . | - | - | - | . | .
CSc1nc(Cl)cc(=O)[nH]1 | - | - | - | - | - | 15 | -
CC(C)[C@@H](C)/C=C/[C@@H](C)[C@H]1CC[C@@H]2[C@]1(C)CCC1[C@]23C=C[C@]2(C[C@@H](O)CC[C@]12C)N(c1cnccn1)O3 (some centres not stated) | - | . | - | - | - | . | .
Cc1cc(OC(C)C(=O)NC(Cc2c[nH]c3ccc(O)cc23)C(=O)O)c2c(C)c(C)c(=O)oc2c1 (configuration not stated) | - | - | - | - | - | . | .
COC(=O)CSc1nnc(-c2ccc(NS(=O)(=O)c3ccc(Cl)s3)cc2)o1 | - | . | - | - | - | . | .
CCn1c(CSc2nccn2C)nc2cc(C(=O)O)ccc21 | . | - | . | . | . | 15 | 17
O=c1c2ccccc2nc2c3ccccc3c(NCCN3CCOCC3)nn12 | - | . | - | - | - | - | .
CCOC(=O)c1nc2sc3c(c2c(=O)[nH]1)CCC(C)C3 (configuration not stated) | - | - | - | - | - | 16 | -
CCN=C1S/C(=C\c2cc(OCC)c(O)cc2Br)C(=O)N1CC | - | - | - | - | - | 24 | -
CCOc1ccc(S(=O)(=O)Nc2cc(Sc3ncn[nH]3)c3oc(=O)sc3c2)cc1 | . | . | . | . | . | 22 | 20
COC(=O)[C@]12C[C@H](CC(=O)NCc3cccc(C(F)(F)F)c3)C(=O)N(Cc3ccccc3)C1=C[C@H](C1CCCC1)O[C@@H]2C | - | . | - | - | - | . | .
SMILES | UHRF1 MBD2 ctr | ABHD5-PLIN5 inh | LEDGF integ inh | PRMT1 inh | MBD2 DNA inh | RBBP9 inh | RBBP9 inh conf
CC(C)=NOC(=O)c1c(C)noc1-c1snnc1C | - | - | - | - | - | 18 | -
C=CCN1[C@H](CC(C)C)COc2cc(N3CCSCC3)ccc2S1(=O)=O | - | . | - | - | - | . | .
Clc1c(-c2ccccc2)nc2ccccn12 | - | - | - | - | - | . | .
COc1ccc(-n2c(SCC(=O)Nc3ccc(Oc4ccccc4)cc3)nnc2-c2ccc(C)cc2)cc1 | - | . | - | - | - | . | .
COc1ccc(/C=C/C(=O)NCCCN2CCOCC2)cc1 | - | - | - | - | - | . | .
C[C@H]1[C@@H](OC(=O)NCc2ccc(Cl)c(Cl)c2)CC[C@@]23CCCN2C(=O)CCC[C@@H]13 | - | . | - | - | - | . | .
Cc1ccc(Sc2c(C)[nH]n(C(C)(C)C)c2=O)cc1 | - | - | - | - | - | - | .
COc1ccc(-c2cc(O)cc(O)c2)cc1 | - | - | - | - | - | 35 | -
CC(=O)Nc1ccc(S(=O)(=O)N2CCC(C(=O)Nc3nccs3)CC2)cc1 | - | - | - | - | - | . | .
CCC[N+]1(CC#CC(O)(c2ccccc2)C2CCCCC2)CCCCC1 (configuration not stated) | - | - | - | - | - | 15 | 39
O=C(/C=C/c1ccc(-c2ccccc2[N+](=O)[O-])o1)c1ccc(Br)cc1 | - | - | - | - | - | - | .
O=C(O)c1ccc(NC2=Nc3cccc4cccc2c34)cc1 | - | - | - | - | - | 15 | -
Cc1ccc(Nc2nc(-c3ccc(O)c(O)c3)cs2)nc1 | - | . | - | - | - | 22 | 46
CCOC(=O)C1=C(COC(=O)C2CC(=O)N(c3ccccc3CC)C2)NC(=O)NC1C (configuration not stated) | - | - | - | - | - | . | .
Cc1cccc2c(N=O)c(O)[nH]c12 | - | - | - | - | - | 24 | 53
CCN(C)C1CN(Cc2cn(CCCOC)nn2)S(=O)(=O)C1 (configuration not stated) | - | - | - | - | - | . | .
C=CCOc1ccc(CNc2ccc3[nH]c(=O)[nH]c3c2)cc1OCC | - | - | - | - | - | 18 | 14
O=C(Nc1nnc(C2=COCCO2)o1)c1ccc(Cc2ccccc2)cc1 | - | - | - | - | - | 17 | -
COc1ccc(C(=O)/C=C/c2ccc(N3CCCCC3)c([N+](=O)[O-])c2)cc1 | - | - | - | - | - | - | .
CCN(CC)c1ccc(NC(=O)c2ccc3c(c2)c(C)c(C)n3C)cc1 | - | - | - | - | - | 30 | 28
CC1Cc2cc(/C(O)=C3/C(=O)C(=O)N(CCCn4ccnc4)C3c3ccncc3)ccc2O1 (configuration not stated) | - | - | - | - | - | 14 | -

Source: PubChem BioAssay (The Scripps Research Institute Molecular Screening Center)
